Experimental data from ChEMBL document CHEMBL4819144, “Structure-activity relationships of pyrimidine nucleotides containing a 5'-α,β-methylene diphosphonate at the P2Y6 receptor” (Bioorg Med Chem Lett, 2021).

Legend:
[1] = biological target: T1, P2Y purinoceptor 6 (Homo sapiens, UniProt Q15077); experiment: Agonist activity at human P2Y6R expressed in 1321N1 cells assessed as calcium mobilization at 3 uM measured by microplate reader method relative to control; assay type: functional, cell-based
Procedure, shortened: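 Human P2Y6R stably expressed in 1321N1 astrocytoma cells; fluorescence-based (FLIPR) Ca2+ mobilization read-out; agonist tested at a single 3 µM concentration and expressed as % activation.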

[2] = biological target: T1, P2Y purinoceptor 6; experiment: Agonist activity at human P2Y6R expressed in 1321N1 cells assessed as calcium mobilization measured by microplate reader method; assay type: functional, cell-based
[3] = biological target: D(3) dopamine receptor (Homo sapiens) (UniProt P35462); experiment: Displacement of [3H]-N-methylspiperone from dopamine D3 receptor (unknown origin) at 10 uM relative to control
[4] = biological target: T2, P2Y purinoceptor 14 (Homo sapiens, UniProt Q15391); experiment: Binding affinity to human P2Y14 expressed in CHO cells; assay type: cell-based
T2 sequence (Q15391 whole entry): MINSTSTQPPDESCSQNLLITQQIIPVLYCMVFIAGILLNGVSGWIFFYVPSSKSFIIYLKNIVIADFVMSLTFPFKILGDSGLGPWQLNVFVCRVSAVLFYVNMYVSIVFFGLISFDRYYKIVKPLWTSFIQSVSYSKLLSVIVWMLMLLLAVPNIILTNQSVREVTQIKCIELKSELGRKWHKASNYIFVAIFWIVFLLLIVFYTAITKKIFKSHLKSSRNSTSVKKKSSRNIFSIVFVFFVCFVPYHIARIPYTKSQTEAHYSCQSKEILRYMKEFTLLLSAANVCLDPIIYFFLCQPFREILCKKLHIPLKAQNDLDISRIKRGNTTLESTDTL
Procedure, shortened: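 Whole CHO cells stably expressing human P2Y14R; a fluorescent antagonist serves as tracer and binding is read by flow cytometry; IC50 from inhibition of tracer binding.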

[5] = biological target: T3, 5'-nucleotidase (Rattus norvegicus, UniProt P21588); experiment: Inhibition of rat CD73 using [3H]-AMP as substrate by radiometric assay
T3 sequence (P21588 whole entry): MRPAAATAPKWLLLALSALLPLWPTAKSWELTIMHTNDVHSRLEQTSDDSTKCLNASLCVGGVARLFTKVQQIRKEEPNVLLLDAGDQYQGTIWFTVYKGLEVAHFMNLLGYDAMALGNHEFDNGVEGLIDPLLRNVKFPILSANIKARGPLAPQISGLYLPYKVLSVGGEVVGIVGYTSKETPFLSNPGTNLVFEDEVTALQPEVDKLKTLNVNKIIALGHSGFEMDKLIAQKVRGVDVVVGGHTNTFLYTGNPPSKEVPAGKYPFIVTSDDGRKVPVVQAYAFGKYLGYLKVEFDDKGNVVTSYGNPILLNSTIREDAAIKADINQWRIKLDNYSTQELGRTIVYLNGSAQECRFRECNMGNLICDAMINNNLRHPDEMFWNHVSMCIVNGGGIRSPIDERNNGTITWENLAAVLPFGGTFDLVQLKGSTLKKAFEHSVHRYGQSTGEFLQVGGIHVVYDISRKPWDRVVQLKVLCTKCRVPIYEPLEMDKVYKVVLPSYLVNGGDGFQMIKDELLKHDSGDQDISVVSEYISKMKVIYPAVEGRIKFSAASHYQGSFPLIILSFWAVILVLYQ

[6] = biological target: T1, P2Y purinoceptor 6; experiment: Agonist activity at human P2Y6R expressed in 1321N1 cells by PLC assay; conditions: dose 3.0 µM, time 30.0 min
[7] = biological target: T1, P2Y purinoceptor 6; experiment: Agonist activity at human P2Y6R expressed in 1321N1 cells assessed as calcium mobilization measured by FLIPR method; assay type: functional, cell-based
[8] = species: Homo sapiens; experiment: Selectivity ratio of IC50 for human P2Y14 expressed in CHO cells to EC50 for human P2Y6R expressed in 1321N1 cells; assay type: cell-based
Procedure, shortened: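 The ratio divides the hP2Y14R IC50 by the hP2Y6R EC50. The IC50 comes from flow-cytometric displacement of a fluorescent antagonist tracer in whole hP2Y14R-CHO cells.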

[9] = biological target: T2, P2Y purinoceptor 14; experiment: Agonist activity at human P2Y14 expressed in CHO cells
[10] = biological target: Sigma non-opioid intracellular receptor 1 (Homo sapiens) (UniProt Q99720); experiment: Displacement of [3H]-Pentazocine from sigma-1 receptor (unknown origin) at 10 uM relative to control
Chain of Sigma non-opioid intracellular receptor 1 (Homo sapiens) (Q99720 whole entry): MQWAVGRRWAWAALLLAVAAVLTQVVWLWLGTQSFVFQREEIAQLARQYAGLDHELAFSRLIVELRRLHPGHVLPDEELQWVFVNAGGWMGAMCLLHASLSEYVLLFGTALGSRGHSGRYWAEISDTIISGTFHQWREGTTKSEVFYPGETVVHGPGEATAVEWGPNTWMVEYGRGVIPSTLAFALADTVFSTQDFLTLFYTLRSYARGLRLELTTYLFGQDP

T1 sequence (Q15077 whole entry): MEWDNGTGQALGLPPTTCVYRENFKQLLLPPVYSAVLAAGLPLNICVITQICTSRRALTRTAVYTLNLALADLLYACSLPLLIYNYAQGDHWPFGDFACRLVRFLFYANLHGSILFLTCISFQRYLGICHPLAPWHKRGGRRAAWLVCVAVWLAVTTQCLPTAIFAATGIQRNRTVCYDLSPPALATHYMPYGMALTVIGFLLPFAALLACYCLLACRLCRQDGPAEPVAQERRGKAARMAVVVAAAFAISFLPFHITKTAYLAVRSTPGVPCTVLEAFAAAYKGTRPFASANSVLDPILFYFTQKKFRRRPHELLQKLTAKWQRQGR
Chain of D(3) dopamine receptor (Homo sapiens) (P35462 whole entry): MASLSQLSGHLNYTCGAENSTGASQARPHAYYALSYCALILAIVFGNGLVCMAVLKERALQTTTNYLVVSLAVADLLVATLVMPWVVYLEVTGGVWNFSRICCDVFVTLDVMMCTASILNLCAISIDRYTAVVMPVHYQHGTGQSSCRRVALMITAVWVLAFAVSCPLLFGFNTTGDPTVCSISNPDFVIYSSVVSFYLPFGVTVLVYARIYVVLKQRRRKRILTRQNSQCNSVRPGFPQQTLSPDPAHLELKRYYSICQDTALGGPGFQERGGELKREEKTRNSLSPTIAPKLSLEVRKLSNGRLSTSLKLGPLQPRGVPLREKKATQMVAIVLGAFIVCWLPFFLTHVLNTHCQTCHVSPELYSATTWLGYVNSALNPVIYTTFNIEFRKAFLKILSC

Question: `CCn1c(=O)n([C@@H]2O[C@H](COP(=O)(O)CP(=O)(O)O)[C@@H](O)[C@H]2O)cc/c1=N/OCc1ccccc1` was tested. Which Activity [1] did it give?
Answer: 5.7%

Question: How did the Activity [1] turn out when `O=c1ccn([C@@H]2O[C@H](COP(=O)(O)CP(=O)(O)O)[C@@H](O)[C@@H]2O)c(=O)[nH]1` was run?
Answer: 2.4%

Question: Which EC50 [2] does the source give for `CO/N=c1/ccn([C@@H]2O[C@H](COP(=O)(O)OP(=O)(O)O)[C@@H](O)[C@H]2O)c(=O)[nH]1` here?
Answer: 493 nM

Question: With `COC(=O)c1ccc(CO/N=c2/ccn([C@@H]3O[C@H](COP(=O)(O)CP(=O)(O)O)[C@@H](O)[C@H]3O)c(=O)[nH]2)cc1` as the compound, how does the EC50 [2] read?
Answer: 1670 nM

Question: What about the inhibition [3] of the same compound?
Answer: 85%

Question: Which IC50 [4] does the source give for `O=c1[nH]c(=O)n([C@@H]2O[C@H](COP(=O)(O)CP(=O)(O)O)[C@@H](O)[C@H]2O)cc1Cl` here?
Answer: 16600 nM

Question: With `Cc1cn([C@@H]2O[C@H](COP(=O)(O)CP(=O)(O)O)[C@@H](O)[C@H]2O)c(=O)[nH]/c1=N/OCc1ccccc1` as the compound, how does the IC50 [5] read?
Answer: 321 nM

Question: For `CO/N=c1/ccn([C@@H]2O[C@H](COP(=O)(O)CP(=O)(O)O)[C@@H](O)[C@H]2O)c(=O)[nH]1`, which IC50 [5] is on record?
Answer: 257 nM

Question: How did the EC50 [6] turn out when `O=c1ccn([C@@H]2O[C@H](COP(=O)(O)CP(=O)(O)O)[C@@H](O)[C@H]2O)c(=S)[nH]1` was run?
Answer: 1990 nM

Question: Which Activity [1] does the source give for `Nc1nc(=O)n([C@@H]2O[C@H](COP(=O)(O)CP(=O)(O)O)[C@@H](O)[C@H]2O)cc1I` here?
Answer: 3.4%

Question: Which IC50 [4] does the source give for `O=c1[nH]/c(=N\OCc2ccc(Cl)cc2)ccn1[C@@H]1O[C@H](COP(=O)(O)CP(=O)(O)O)[C@@H](O)[C@H]1O` here?
Answer: > 100000 nM

Question: Which Activity [1] does the source give for `O=c1cnn([C@@H]2O[C@H](COP(=O)(O)CP(=O)(O)O)[C@@H](O)[C@H]2O)c(=O)[nH]1` here?
Answer: 5.2%

Question: `O=c1[nH]c(=O)n([C@@H]2O[C@H](COP(=O)(O)CP(=O)(O)O)[C@@H](O)[C@H]2O)cc1Br` was tested. Which EC50 [2] did it give?
Answer: 104 nM

Question: How did the EC50 [2] turn out when `O=c1[nH]/c(=N/OCc2ccccc2)c(F)cn1[C@@H]1O[C@H](COP(=O)(O)CP(=O)(O)O)[C@@H](O)[C@H]1O` was run?
Answer: 549 nM

Question: And the IC50 [4]?
Answer: 21500 nM

Question: What about the EC50 [7] of the same compound?
Answer: 549 nM

Question: What about the IC50 [5] of the same compound?
Answer: 85 nM

Question: What about the Ratio IC50/EC50 [8] of the same compound?
Answer: 39

Question: How did the IC50 [5] turn out when `O=c1ccn([C@@H]2O[C@H](COP(=O)(O)CP(=O)(O)O)[C@@H](O)[C@H]2O)c(=O)[nH]1` was run?
Answer: 1830 nM

Question: What about the EC50 [9] of the same compound?
Answer: 11 nM

Question: What about the EC50 [6] of the same compound?
Answer: 339 nM

Question: `Cn1c(=O)n([C@@H]2O[C@H](COP(=O)(O)CP(=O)(O)O)[C@@H](O)[C@H]2O)cc/c1=N/OCc1ccccc1` was tested. Which Activity [1] did it give?
Answer: 3.6%

Question: `Cc1cn([C@@H]2O[C@H](COP(=O)(O)CP(=O)(O)O)[C@@H](O)[C@H]2O)c(=O)nc1N` was tested. Which Activity [1] did it give?
Answer: 3%

Question: `O=c1[nH]/c(=N\OCc2ccc(S(F)(F)(F)(F)F)cc2)ccn1[C@@H]1O[C@H](COP(=O)(O)CP(=O)(O)O)[C@@H](O)[C@H]1O` was tested. Which EC50 [2] did it give?
Answer: 1590 nM

Question: And the inhibition [10]?
Answer: 59%

Question: `CCCn1c(=O)ccn([C@@H]2O[C@H](COP(=O)(O)CP(=O)(O)O)[C@@H](O)[C@H]2O)c1=O` was tested. Which Activity [1] did it give?
Answer: 2.7%

Question: For `O=c1[nH]/c(=N\OCc2ccccc2)ccn1[C@@H]1O[C@H](COP(=O)(O)OP(=O)(O)O)[C@@H](O)[C@H]1O`, which EC50 [2] is on record?
Answer: 793 nM

Question: With `O=c1[nH]c(=O)n([C@@H]2O[C@H](COP(=O)(O)CP(=O)(O)O)[C@@H](O)[C@H]2O)cc1I` as the compound, how does the EC50 [2] read?
Answer: 49.1 nM

Question: And the IC50 [5]?
Answer: 162 nM

Question: What does the source list for `O=c1[nH]/c(=N\OCc2cccc(Cl)c2)ccn1[C@@H]1O[C@H](COP(=O)(O)CP(=O)(O)O)[C@@H](O)[C@H]1O`?
Answer: EC50 [2]: 1450 nM; IC50 [4]: > 100000 nM; EC50 [7]: 1450 nM

Question: Which Activity [1] does the source give for `O=c1ccn([C@@H]2O[C@H](COP(=O)(O)CP(=O)(O)O)[C@@H](O)[C@H]2O)c(=O)n1Cc1ccccc1` here?
Answer: 5.3%

Question: How did the IC50 [5] turn out when `O=c1[nH]c(=O)n([C@@H]2O[C@H](COP(=O)(O)CP(=O)(O)O)[C@@H](O)[C@H]2O)cc1F` was run?
Answer: > 1000 nM

Question: Which Activity [1] does the source give for `CCn1c(=O)ccn([C@@H]2O[C@H](COP(=O)(O)CP(=O)(O)O)[C@@H](O)[C@H]2O)c1=O` here?
Answer: 3.5%

Question: With `Nc1nc(=O)n([C@@H]2O[C@H](COP(=O)(O)CP(=O)(O)O)[C@@H](O)[C@H]2O)cc1F` as the compound, how does the Activity [1] read?
Answer: 5.7%

Question: `O=c1[nH]/c(=N\OCc2ccccc2)ccn1[C@@H]1O[C@H](COP(=O)(O)CP(=O)(O)O)[C@@H](O)[C@H]1O` was tested. Which IC50 [5] did it give?
Answer: 112 nM

Question: `O=c1[nH]/c(=N\OCc2ccc(C(F)(F)F)cc2)ccn1[C@@H]1O[C@H](COP(=O)(O)CP(=O)(O)O)[C@@H](O)[C@H]1O` was tested. Which IC50 [4] did it give?
Answer: > 100000 nM

Question: What about the IC50 [5] of the same compound?
Answer: 30 nM
